Laboratory results as given in ChEMBL document CHEMBL3877267, “Synthesis, biological evaluation and molecular modeling of 1-oxa-4-thiaspiro- and 1,4-dithiaspiro[4.5]decane derivatives as potent and selective 5-HT1A receptor agonists” (Eur J Med Chem, 2017).
Calls of active or inactive are those of the source. The calls are words filed in the database; no cut-off is given here.

Assays:
[1] = molecular target: T1, 5-hydroxytryptamine receptor 1A (Homo sapiens) (UniProt P08908); assay: Agonist activity at recombinant human 5-HT1A receptor expressed in HeLa cell membranes assessed as induction of [35S]GTPgammaS binding preincubated for 20 mins followed by [35S]GTPgammaS addition measured after 30 mins by liquid scintillation counting method; type: functional
T1 sequence (whole entry): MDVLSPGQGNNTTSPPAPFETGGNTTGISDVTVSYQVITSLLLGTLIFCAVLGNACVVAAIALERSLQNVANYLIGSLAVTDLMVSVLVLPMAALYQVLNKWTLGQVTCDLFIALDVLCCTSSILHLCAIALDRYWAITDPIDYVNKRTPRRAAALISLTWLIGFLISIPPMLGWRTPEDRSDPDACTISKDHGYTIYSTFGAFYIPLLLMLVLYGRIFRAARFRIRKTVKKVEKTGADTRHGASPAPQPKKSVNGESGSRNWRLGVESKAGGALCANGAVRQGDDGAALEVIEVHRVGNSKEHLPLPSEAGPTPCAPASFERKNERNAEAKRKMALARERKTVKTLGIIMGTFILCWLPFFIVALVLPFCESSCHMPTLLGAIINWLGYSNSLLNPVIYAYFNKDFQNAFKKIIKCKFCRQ
How it was run: (§1)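 HeLa membranes with recombinant human 5-HT1A (50-70 µg protein) in 20 mM HEPES, 3 mM MgSO4, 120 mM NaCl, pH 7.4. Pre-incubated with 30 µM GDP and drug (0.01 nM–10 µM) for 20 min at 30 °C, then 200 pM [35S]GTPγS added for 30 min at 30 °C. Nonspecific binding defined with 10 µM GTPγS. Filtration and scintillation counting. Emax and pD2 taken from concentration–response fits.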

[2] = molecular target: T2, Alpha-1A adrenergic receptor (Homo sapiens, UniProt P35348); assay: Displacement of [3H]prazosin from recombinant human alpha1a adrenergic receptor expressed in CHO cell membranes after 30 mins by TopCount liquid scintillation counting method
T2 sequence (P35348 whole entry): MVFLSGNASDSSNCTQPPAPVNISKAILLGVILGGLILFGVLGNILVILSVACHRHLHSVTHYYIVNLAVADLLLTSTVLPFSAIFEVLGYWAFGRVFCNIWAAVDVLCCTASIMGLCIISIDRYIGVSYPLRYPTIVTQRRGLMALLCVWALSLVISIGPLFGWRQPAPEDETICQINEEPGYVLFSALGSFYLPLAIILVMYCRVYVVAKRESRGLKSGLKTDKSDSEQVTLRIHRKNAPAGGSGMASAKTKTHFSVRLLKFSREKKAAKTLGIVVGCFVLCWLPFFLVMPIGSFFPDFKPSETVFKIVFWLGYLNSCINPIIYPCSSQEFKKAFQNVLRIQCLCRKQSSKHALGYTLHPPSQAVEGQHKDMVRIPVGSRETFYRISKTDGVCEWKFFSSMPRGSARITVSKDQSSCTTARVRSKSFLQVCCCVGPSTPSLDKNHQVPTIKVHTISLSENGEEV
How it was run: (§2)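 Membranes from CHO cells stably expressing each human α1 subtype (70 µg protein), incubated in 50 mM Tris pH 7.4 with 0.1–0.4 nM [3H]prazosin and competitor (1 pM–1 µM) for 30 min at 25 °C. Nonspecific binding defined with 10 µM tamsulosin. Filtration and scintillation counting.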

[3] = molecular target: T3, Alpha-1B adrenergic receptor (Homo sapiens, UniProt P35368); assay: Displacement of [3H]prazosin from recombinant human alpha1b adrenergic receptor expressed in CHO cell membranes after 30 mins by TopCount liquid scintillation counting method
T3 sequence (P35368 whole entry): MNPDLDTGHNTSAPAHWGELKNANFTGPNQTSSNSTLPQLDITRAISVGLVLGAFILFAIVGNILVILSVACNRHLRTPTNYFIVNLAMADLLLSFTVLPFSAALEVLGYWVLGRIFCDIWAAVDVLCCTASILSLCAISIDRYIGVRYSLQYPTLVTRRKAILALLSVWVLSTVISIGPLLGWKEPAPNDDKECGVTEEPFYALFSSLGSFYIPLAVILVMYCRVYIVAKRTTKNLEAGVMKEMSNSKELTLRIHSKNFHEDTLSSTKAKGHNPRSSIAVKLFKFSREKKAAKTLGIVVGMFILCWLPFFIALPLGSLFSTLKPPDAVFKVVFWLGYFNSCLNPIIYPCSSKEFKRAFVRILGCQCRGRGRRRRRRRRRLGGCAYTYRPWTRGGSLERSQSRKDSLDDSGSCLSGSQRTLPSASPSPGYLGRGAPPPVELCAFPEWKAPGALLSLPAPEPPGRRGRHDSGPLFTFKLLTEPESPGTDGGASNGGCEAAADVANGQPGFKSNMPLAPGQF
How it was run: as §2, with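 “counting. Ki by Cheng–Prusoff; pKi mean of 2–3 experiments in duplicate.” for “counting.”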

[4] = molecular target: T4, Alpha-1D adrenergic receptor (Homo sapiens, UniProt P25100); assay: Displacement of [3H]prazosin from recombinant human alpha1d adrenergic receptor expressed in CHO cell membranes after 30 mins by TopCount liquid scintillation counting method; how it was run: as §2
T4 sequence (P25100 whole entry): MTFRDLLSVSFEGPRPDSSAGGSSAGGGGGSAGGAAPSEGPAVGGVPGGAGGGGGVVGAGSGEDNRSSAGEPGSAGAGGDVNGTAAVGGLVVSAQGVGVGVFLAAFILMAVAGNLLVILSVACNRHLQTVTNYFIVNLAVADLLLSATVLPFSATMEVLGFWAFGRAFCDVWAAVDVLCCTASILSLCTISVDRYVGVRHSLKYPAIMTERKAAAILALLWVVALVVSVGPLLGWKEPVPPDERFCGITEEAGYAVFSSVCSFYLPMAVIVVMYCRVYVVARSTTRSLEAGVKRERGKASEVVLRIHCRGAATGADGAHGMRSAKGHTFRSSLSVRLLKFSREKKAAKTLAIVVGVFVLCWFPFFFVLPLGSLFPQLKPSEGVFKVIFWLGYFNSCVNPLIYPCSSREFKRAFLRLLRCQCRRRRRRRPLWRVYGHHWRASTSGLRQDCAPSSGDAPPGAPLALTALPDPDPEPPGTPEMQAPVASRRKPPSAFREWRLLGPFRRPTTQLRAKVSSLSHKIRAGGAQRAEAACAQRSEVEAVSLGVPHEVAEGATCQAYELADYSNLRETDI

[5] = molecular target: T5, 5-hydroxytryptamine receptor 1A (Homo sapiens, UniProt P08908); assay: Displacement of [3H]8-OH-DPAT from recombinant human 5-HT1A receptor expressed in HeLa cell membranes after 30 mins by TopCount liquid scintillation counting method; type: cell-based
T5 sequence (P08908 whole entry): T1 sequence (whole entry)

[6] = Cytotoxicity against human SH-SY5Y cells assessed as reduction in cell viability after 24 hrs by MTT assay; type: toxicity, cell-based
How it was run: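 SH-SY5Y cells in DMEM with 10% heat-inactivated FBS, 2 mM L-glutamine, penicillin/streptomycin, 37 °C, 5% CO2; seeded 10,000 cells/well and incubated overnight. Compounds added at 0.1-100 μM for 24 h at 37 °C. MTT (0.5% w/v) added for 3 h, cells lysed in DMSO/EtOH 1:1, absorbance at 570 nm. IC50 taken as the concentration giving 50% growth inhibition.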

[7] = molecular target: T1, 5-hydroxytryptamine receptor 1A (Homo sapiens); assay: Agonist activity at recombinant human 5-HT1A receptor expressed in HeLa cell membranes assessed as induction of [35S]GTPgammaS binding up to 10 uM preincubated for 20 mins followed by [35S]GTPgammaS addition measured after 30 mins by liquid scintillation counting method relative to serotonin; type: functional; how it was run: as §1
[8] = Neuroprotective activity against H2O2-induced cell death in human SH-SY5Y cells assessed as increase in cell viability at 1 uM after 24 hrs by MTT assay; type: functional
How it was run: (§3)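 SH-SY5Y cells seeded at 10,000 cells/well and grown 24 h at 37 °C, 5% CO2. Then co-incubated 24 h with compound at 1 μM plus one insult: H2O2 195 μM, oligomycin A 30 μM or rotenone 75 μM. Viability read by MTT at 570 nm. Given as percent neuroprotection ± SD from three independent experiments.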

[9] = Neuroprotective activity against H2O2-induced cell death in human SH-SY5Y cells assessed as increase in cell viability at 0.1 uM after 24 hrs by MTT assay; type: functional
How it was run: (§4)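 SH-SY5Y cells seeded at 10,000 cells/well and grown 24 h at 37 °C, 5% CO2. Then co-incubated 24 h with compound at 0.1 μM plus one insult: H2O2 195 μM, oligomycin A 30 μM or rotenone 75 μM. Viability read by MTT at 570 nm. Given as percent neuroprotection ± SD from three independent experiments.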

[10] = Neuroprotective activity against oligomycin A-induced cell death in human SH-SY5Y cells assessed as increase in cell viability at 1 uM after 24 hrs by MTT assay; type: functional; how it was run: as §3
[11] = Neuroprotective activity against oligomycin A-induced cell death in human SH-SY5Y cells assessed as increase in cell viability at 0.1 uM after 24 hrs by MTT assay; type: functional; how it was run: as §4
[12] = Neuroprotective activity against rotenone-induced cell death in human SH-SY5Y cells assessed as increase in cell viability at 1 uM after 24 hrs by MTT assay; type: functional; how it was run: as §3
[13] = Neuroprotective activity against rotenone-induced cell death in human SH-SY5Y cells assessed as increase in cell viability at 0.1 uM after 24 hrs by MTT assay; type: functional; how it was run: as §4
[14] = Apparent permeability from apical to basolateral side in MDCK2-MDR1 cells at 75 uM after 120 mins by UV-Visible spectrophotometric method; type: ADME, cell-based, Canis lupus familiaris, MDCK-II; details: dog, MDCK-MDR1
How it was run: (§5)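 MDCKII-MDR1 cells seeded at 100,000 cells/cm² on Transwell inserts (0.4 µm pores); monolayers with TEER 800 Ohm cm² used. Equilibrated 30 min at 37 °C in pH 7.4 bicarbonate/glucose transport medium. Receiver sampled after 120 min at 37 °C, 5% CO2, quantified by UV-Vis. Papp calculated from acceptor/initial concentration. Triplicate wells, three experiments.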

[15] = Apparent permeability from basolateral to apical side in MDCK2-MDR1 cells at 75 uM after 120 mins by UV-Visible spectrophotometric method; type: ADME, cell-based, Canis lupus familiaris, MDCK-II; details: dog, MDCK-MDR1; how it was run: as §5
[16] = Efflux ratio of apparent permeability from basolateral to apical over apical to basolateral side in MDCK2-MDR1 cells at 75 uM after 120 mins by UV-Visible spectrophotometric method; type: ADME, cell-based, Canis lupus familiaris; details: dog, MDCK-MDR1
Mus musculus = assay: Analgesic activity in Swiss CD1 mouse assessed reduction in formalin-induced inflammatory pain by measuring reduction in time spent in licking or biting formalin injected hind paw at 10 mg/kg, ip pretreated for 15 mins followed by formalin injection measured every 5 mins for 10 to 60 mins; type: functional, organism-based
How it was run: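 Male Swiss […] mice, 25-30 g. Dosed i.p. in saline with 10% DMSO (5 ml/kg) 15 min before 5% formalin (10 µl) into the right hind paw. […] 8-10 mice per group; mean ± SEM; two-way repeated-measures ANOVA with Bonferroni post hoc test; scored blind.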

| Structure (SMILES) | pD2 [1] | Ki [2] [nM] | Ki [3] [nM] | Ki [4] [nM] | Ki [5] [nM] | further results |
| --- | --- | --- | --- | --- | --- | --- |
| COc1ccccc1N1CCN(CC2COC3(CCCCC3)O2)CC1 (stereo not given) | 8.61 |  |  |  |  |  |
| COc1ccccc1OCCNCC1CSC2(CCCCC2)O1 (stereo not given) |  | 269 | 219 | 32.4 | 2.24 |  |
| CC[C@H]1/C=C/C=C/C[C@@H](C)[C@H](O)[C@@](C)(O)C(=O)[C@@H](C)[C@H](O)[C@@H](C)C(=O)[C@@H](C)[C@H](O)[C@@H](C)/C=C/C(=O)O[C@@H]2[C@H](C)[C@H](CC1)O[C@]1(CC[C@H](C)[C@H](C[C@@H](C)O)O1)[C@H]2C [OLIGOMYCIN] |  |  |  |  |  | IC50 at 24 h [6]: 29000 nM |
| COc1cccc(OC)c1OCCNCC1COC2(CCCCC2)O1 (stereo not given) |  | > 1000 | > 1000 | 1780 |  |  |
| COc1ccccc1N1CCN(CC2CSC3(CCCCC3)O2)CC1 (stereo not given) |  | 57.5 | 191 | 38.9 | 5.01 |  |
| COc1ccccc1N1CCN(CCN2C(=O)CC3(CCCC3)CC2=O)CC1 | 9.27 |  |  |  |  |  |
| c1ccc(OCCNCC2CSC3(CCCCC3)S2)cc1 (stereo not given) | 8.27 | > 1000 | 550 | 123 | 1.55 | Emax [7]: 85% |
| c1ccc(OCCNCC2COC3(CCCCC3)O2)cc1 (stereo not given) |  | > 1000 | 977 | 550 |  |  |
| COc1ccccc1OCCNCC1CSC2(CCCCC2)S1 (stereo not given) | 9.58 | 186 | 195 | 34.7 | 0.933 | Emax [7]: 74%; IC50 at 24 h [6]: 51000 nM; Activity [8]: 66%; Activity [9]: 83%; Activity [10]: 86%; Activity [11]: 81%; Activity [12]: 66%; Activity [13]: 62%; Papp A→B at 2 h, 75 µM [14]: 11.1 ×10⁻⁶ cm/s; Papp B→A at 2 h, 75 µM [15]: 10.9 ×10⁻⁶ cm/s; efflux ratio at 2 h, 75 µM [16]: 0.98; Activity (Mus musculus): Active |
| OO [HYDROGEN PEROXIDE] |  |  |  |  |  | IC50 at 24 h [6]: 195000 nM |
| COc1ccccc1N1CCN(CC2CSC3(CCCCC3)S2)CC1 (stereo not given) | 8.61 | 200 | 407 | 100 | 3.02 | Emax [7]: 37% |
| C=C(C)[C@H]1Cc2c(ccc3c2O[C@@H]2COc4cc(OC)c(OC)cc4[C@@H]2C3=O)O1 [ROTENONE] |  |  |  |  |  | IC50 at 24 h [6]: 74100 nM |
| c1ccc(OCCNCC2CSC3(CCCCC3)O2)cc1 (stereo not given) |  | > 1000 | 437 | 214 | 22.9 |  |
| COc1ccccc1OCCNCC1COC2(CCCCC2)O1 (stereo not given) |  | 229 | 389 | 95.5 |  |  |
